Laboratory results as given in PubChem BioAssay.
Active and inactive are the calls of the source.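 How the source made its calls, unless noted: active means GFP response above 150% of the DMSO level; inconclusive means fewer than 70 events counted for a yeast strain; inactive means the rest.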

Key:
[1] = RPL19A-GFP modulators, yeast TOR pathway, confirmation, cell-based, S. cerevisiae, flow cytometry, cherry picks, mother/daughter gates (AID 2270;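 active means GFP response below 50% of the DMSO control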); settings: S. cerevisiae RPL19A-GFP strain, 3 h, at 10 µM, stronger effect = lower value, 100 = same GFP as DMSO wells
[2] = LAP4-GFP expression modulators in yeast, confirmation, cell-based, cherry picks, flow cytometry, mother/daughter gates (AID 2271;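 active means GFP response above 150% of the DMSO control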;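 further: ratio of sample to DMSO plate mean so 100% equals DMSO level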); settings: S. cerevisiae LAP4-GFP strain, 3 h, at 10 µM, stronger effect = higher value, 100 means same as DMSO control
Outline: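 Test system: GFP-fusion yeast strain. Medium: synthetic complete (SC) yeast growth medium. Timing: 3 h treatment at 30 °C with rotation. Measured by: GFP by flow cytometry. Control set: positive rapamycin (400 ng/mL), negative DMSO.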

[3] = modulators of MEP2-GFP levels in yeast, confirmation, S. cerevisiae, flow cytometry GFP, cherry picks (AID 2272;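 active means GFP response above 150% of the DMSO control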;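 further: ratio of well signal to plate DMSO mean so 100% equals DMSO level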); settings: S. cerevisiae MEP2-GFP strain, 3 h, at 10 µM, stronger effect = higher value
[4] = AGP1-GFP expression modulators, hit retest, confirmation, cell-based, flow cytometry, S. cerevisiae, cherry picks (AID 2273);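 further: median GFP channel fluorescence over the whole cell population gate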; settings: S. cerevisiae AGP1-GFP strain, 3 h, at 10 µM
[5] = modulators of CIT2-GFP expression in yeast, confirmation, S. cerevisiae, GFP fusion, cherry picks, mother/daughter gates (AID 2274); settings: S. cerevisiae CIT2-GFP strain, flow cytometry, 3 h, at 10 µM, stronger effect = higher value
[6] = measured here: daughter cell gate
[7] = measured here: mother cell gate
[8] = measured here: daughter cell gate response
[9] = measured here: mother cell gate response

Row | SMILES | GFP response vs DMSO [1] | GFP response vs DMSO [1, 6] | GFP response vs DMSO [1, 7] | GFP response relative to DMSO [2] | GFP response relative to DMSO [2, 8] | GFP response relative to DMSO [2, 9] | GFP response vs DMSO [3] | GFP response, % of DMSO [4] | GFP response, % of DMSO [5] | GFP response, % of DMSO [5, 6] | GFP response, % of DMSO [5, 7]
1 | Cc1ccccc1C(=O)Nc1ccccc1 | 96.4% (inactive) | 94.9% | 97.4% | 96.7% (inactive) | 97.6% | 97.2% | 96.2% (inactive) | 100% (inactive) | 101% (inactive) | 103% | 102%
2 | S=c1[nH]nc(NCCCN2CCOCC2)s1 | 96% (inactive) | 97.1% | 95.1% | 101% (inactive) | 101% | 102% | 103% (inactive) | 106% (inactive) | 102% (inactive) | 100% | 103%
3 | Cc1ccc(/C(C#N)=C\c2ccc(N3CCOCC3)o2)cc1 | 97.8% (inactive) | 97.1% | 98% | 102% (inactive) | 104% | 103% | 109% (inactive) | 99.4% (inactive) | 98.8% (inactive) | 99.2% | 99.3%
4 | CCNC(=O)/C(C#N)=C/c1c(N2CCOCC2)nc2ccccn2c1=O | 96.9% (inactive) | 99.3% | 95.4% | 102% (inactive) | 101% | 104% | 103% (inactive) | 102% (inactive) | 100% (inactive) | 101% | 99.3%
5 | Cc1ccc(S(=O)(=O)CC#CCOC(=O)c2ccc([N+](=O)[O-])cc2)cc1 | 105% (inactive) | 107% | 103% | 140% (inactive) | 132% | 148% | 105% (inactive) | 111% (inactive) | 97.2% (inactive) | 100% | 90.8%
6 | Cc1cc(N)n2ncc(-c3ccccc3)c2n1 | 95.6% (inactive) | 95.1% | 94% | 106% (inactive) | 102% | 106% | 105% (inactive) | 89.4% (inactive) | 101% (inactive) | 101% | 98.5%
7 | CS(=O)(=O)N1N=C(c2ccc(Br)cc2)CC1c1ccc2c(c1)OCO2 (stereo unspecified) | 102% (inactive) | 101% | 102% | 105% (inactive) | 104% | 104% | 114% (inactive) | 99.3% (inactive) | 109% (inactive) | 111% | 107%
8 | CCNc1nc(-c2ccc(Cl)cc2)cs1 | 101% (inactive) | 100% | 101% | 93.8% (inactive) | 97.2% | 96.2% | 102% (inactive) | 97.8% (inactive) | 104% (inactive) | 101% | 106%
9 | O=S(=O)(c1ccc(NC(=S)N/N=C/c2cccc(Oc3ccccc3)c2)cc1)N1CCOCC1 | 97.8% (inactive) | 98.6% | 97.3% | 94.9% (inactive) | 93.5% | 96.2% | 105% (inactive) | 106% (inactive) | 102% (inactive) | 103% | 103%
10 | CNC(=O)/C(C#N)=C/c1c(N(Cc2ccccc2)Cc2ccccc2)nc2c(C)cccn2c1=O | 97.2% (inactive) | 98.1% | 97.8% | 94.4% (inactive) | 95.9% | 93.1% | 112% (inactive) | 103% (inactive) | 106% (inactive) | 108% | 104%
11 | Cc1nc(C)c(-c2csc(NCCc3ccccc3)n2)s1 | 96.7% (inactive) | 96.4% | 95.9% | 112% (inactive) | 105% | 113% | 112% (inactive) | 96.6% (inactive) | 108% (inactive) | 110% | 107%
12 | COC(=O)c1cccc(-n2c(CCC(=O)O)ccc2-c2cccs2)c1 | 99.2% (inactive) | 98.9% | 100% | 104% (inactive) | 103% | 103% | 98.8% (inactive) | 103% (inactive) | 97.2% (inactive) | 96.8% | 97.7%
13 | Cc1ccc(N2C(=O)CC(Sc3ncn[nH]3)C2=O)cc1C (stereo unspecified) | 106% (inactive) | 111% | 101% | 137% (inactive) | 133% | 140% | 109% (inactive) | 100% (inactive) | 104% (inactive) | 112% | 97.3%
14 | COc1ccc2c(c1)c(/C=C/c1cc[n+](C)cc1)cn2C | 105% (inactive) | 107% | 106% | 136% (inactive) | 143% | 134% | 162% (inactive) | 111% (inactive) | 150% (inactive) | 158% | 145%
15 | Cc1c(NC(=O)/C(C#N)=C/c2c(N3CCCCC3)nc3ccccn3c2=O)c(=O)n(-c2ccccc2)n1C | 95% (inactive) | 95.1% | 96.6% | 94.1% (inactive) | 94.4% | 95.1% | 96.2% (inactive) | 109% (inactive) | 101% (inactive) | 105% | 101%
16 | CC(Oc1cccc(Cl)c1)C(=O)Nc1nc(-c2ccccn2)cs1 (stereo unspecified) | 105% (inactive) | 97% | 103% | 161% (active) | 140% | 167% | 104% (inactive) | 90.8% (inactive) | 86.1% (inactive) | 93.2% | 81.6%
